Dynein transport: blocks dynein driven cargo transport along microtubules; 3617.4 mouse cells, GR-EGFP nuclear translocation imaging; test concentration mostly 20 µM; stimulated with dexamethasone, 1 µM; active compounds read low; 220,000 compounds, 0.47% hits; z-score, hits read low; AID 1381;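 active = plate z-score of nuclear minus cytoplasmic receptor signal below a set negative limit, without overly bright fluorescence or cell loss, cut at about -3.5 in these data, passing the limit was not always enough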;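 note: z-score of nuclear minus cytoplasmic ring GR-EGFP intensity difference per well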
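Buffer or medium: tet-free medium with charcoal-stripped serum / Also added: dexamethasone agonist, 1.0 µM final, for 30 min / Timing: induction 48 h, compound 1 h, agonist 30 min / Measured by: high-content fluorescence imaging after fixation / Read-out: nuclear-to-cytoplasmic GR-EGFP distribution per well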
MT stabilizer: microtubule stabilizers in HeLa cells; 200,000 compounds, 0.83% hits; % tubulin-high responders, % at 10 µM; HeLa tubulin immunostaining HCS, 24 h; share of cells brighter than vehicle mean+2SD;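 active = plate Z-score above 3 for both tubulin-high and condensed-nucleus cell shares, with cell loss under 80%, at 10 µM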;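 note: anti alpha tubulin signal scored within the nucleus-defined area of each cell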
Autophagy HCS: modulators of autophagy; MEF GFP-LC3 puncta imaging; test concentration mostly 10 µM; calls only at 10 µM (by protocol); 190,000 compounds, 0.98% hits; AID 463193;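 active = percentage of spot-positive cells more than 3 SD above its plate mean, without a fluorescence outlier flag or 80% toxicity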;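 note: spot-positive cell cutoff set from DMSO-treated cells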
bCat nuc transl: modulators of beta-catenin nuclear translocation. HeLa beta-catenin nuclear translocation, immunofluorescence imaging. 190,000 compounds, 0.3% hits. nuclear translocation activity, % at 5 µM;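 active = nuclear translocation activity above 50% at 5 µM, with a well cell count of 50 or more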;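 note: per-cell ratio of nuclear to cytoplasmic median beta-catenin stain intensity; plate controls were DMSO negative control for no effect and GSK-3 inhibitor IX positive control for full effect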
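Test system: human HeLa cells, native beta-catenin. Compound dosing: 5 µM primary single dose, 0.1% DMSO, 0.02–20 µM confirmation series. Incubation: compound exposure 24 h at 37°C. Detection: beta-catenin immunostaining with DAPI counterstain, 20x imaging, 6 fields/well. Read-out basis: Nuclear/cytoplasmic beta-catenin signal ratio, % activation.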
Hsp70 activator: transcriptional activators of Hsp70 | HeLa Hsp70 promoter luciferase reporter, luminescence; scaled: vehicle 0, proteasome-inhibitor control 100% | activation, % at 10 µM | 200,000 compounds, 0.04% hits;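 active = activation above the mean across all tested compounds plus 3 SD, cutoff set per campaign, cut at about 5.5% in these data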;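 note: 100% = MG132 at 30 µM as the positive control and 0% = DMSO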
The depositor's hits bear a star; i = inactive; . = no result given; + = active, no number. Compounds with a hit are over-represented: about 2.1% of the library has one in this group of screens.

SMILES	Dynein transport	MT stabilizer	Autophagy HCS	bCat nuc transl	Hsp70 activator
Cc1c(CN(C)Cc2cn(C)nc2-c2ccccc2F)[nH]c2ccccc12	-0.36	3	+	1	0
CC(=O)/C(=N/Nc1ccccc1[N+](=O)[O-])N1CCCc2ccccc21	0.31	.	.	2	.
CCCCCCCCC[n+]1cccc2c3ccccc3ccc21	1.4	2	i	3	0
CN(CCn1ccnc1)Cc1cn(Cc2ccccc2)nc1-c1ccc2c(c1)OCO2	-0.79	.	.	1	.
O=C(c1nn2c(C(F)(F)F)cc(-c3ccco3)nc2c1Br)N1CCCc2ccccc21	0.24	63*	i	-1	0
CCN(CC)CCNC(=O)c1cc2c(-c3ccc(Cl)cc3)nn(C)c2s1	-0.82	3	+	.	0
Cc1ccc(C)c(OCC(=O)N/N=C/c2c(C)nn(-c3ccccc3)c2Cl)c1	-1.6	21*	i	-2	0
O=C(c1nn2c(C(F)(F)F)cc(-c3cccs3)nc2c1Br)N1CCCc2ccccc21	-0.65	6	i	.	0
COc1ccc(C(=O)CSc2nc3ncccc3[nH]2)cc1OC	-0.44	.	.	-1	.
CC(/C=N/NC(=O)c1cnccn1)=C\c1ccco1	-0.13	.	.	-5	.
O=C1N/C(=C\c2ccccc2)c2ccccc21	2.5	20*	i	1	0
COc1ccccc1NC(=O)N(Cc1ccco1)Cc1cc2cc(C)cc(C)c2[nH]c1=O	1.8	26*	i	33	0
Nc1nc(CN2CCCCCC2)nc(Nc2ccccc2)n1	-0.65	3	i	1	0
CCn1c(SCC(=O)Nc2cc(C)on2)nc2sc3c(c2c1=O)CCCC3	-1.1	3	+	-2	0
COc1ccc(-c2cnnc(N/N=C/c3ccc(-c4ccc([N+](=O)[O-])cc4)o3)n2)cc1	-1.6	40*	i	81*	0
N#Cc1c(C(F)(F)F)cc(-c2ccco2)nc1SCc1ccccn1	-0.61	2	+	0	0
Cc1ccc(C(=O)NC2CCCc3ccccc32)o1 (stereo not drawn)	-0.83	2	i	.	0
Cc1noc(C)c1COc1ccc(CC(=O)NC2CCCCCC2)cc1	0.36	5	i	-1	0
Cc1ccc2nc(/C(C#N)=C/c3ccc(-c4cccc([N+](=O)[O-])c4)o3)[nH]c2c1	-0.068	3	+	-1	0
CC1=CC(=O)c2c(O)ccc(O)c2C1=O	-3.9*	4	i	-1	0
COc1ccc(-c2noc(CCC(=O)NCCCN3CCC(Cc4ccccc4)CC3)n2)cc1	7.4	5	+	.	0
CC(C)CC(NS(=O)(=O)c1ccccc1)C(=O)O (stereo not drawn)	0.16	1	i	-4	0
CN(C)c1ccc(C(=O)c2ccccc2C(=O)O)cc1[N+](=O)[O-]	0.53	3	i	-1	0
O=C(Nc1ncccn1)c1cc([N+](=O)[O-])cc([N+](=O)[O-])c1	-0.75	6	i	-2	0
O=C(c1ccccc1)N1CCCC(C(=O)N2CCN(c3ccccc3)CC2)C1 (stereo not drawn)	-0.51	.	.	-1	.
SMILES	Dynein transport	MT stabilizer	Autophagy HCS	bCat nuc transl	Hsp70 activator
N#CC1=C(N)NC(SCc2ccccc2)=C(C#N)C12CCCCC2	-0.13	30*	i	58*	0
C=CCn1c(C)cc(C(=O)CN2NS(=O)(=O)c3ccccc3C2=O)c1C	1.6	8.6*	i	2	0
COc1ccc(N/C(N)=N/c2nc(CSc3nnc(C)s3)cc(=O)[nH]2)cc1	-0.65	4	i	-1	0
Nc1cc(Nc2ccc(Br)cc2)nc(N)n1	0.13	.	.	2	.
CCc1ccc2[nH]c(=O)c(CN(CCN(C)C)C(=O)Nc3ccccc3OC)cc2c1	0.037	1	i	-9	0
CCc1ccc(/C=N/NC(=O)c2cc(-c3ccncc3)nc3ccccc23)s1	0.76	9	i	66*	0
Cc1cc(C(=O)N2CCN(c3cccc(Cl)c3)CC2)c(C)o1	-0.74	60*	i	.	0
O=C(Cc1ccccc1)N/N=C/c1ccc(-c2ccc([N+](=O)[O-])cc2)o1	-0.036	2	+	2	0
Clc1ccc(-c2csc(=Nc3cccnc3)n2CCCn2ccnc2)cc1Cl	0.6	3	+	-3	0
Cc1cc(C)cc(N2CC(O)=C(c3nc4ccccc4c(=O)[nH]3)C2=N)c1	2.7	5	i	7	0
COc1ccc(C(=O)CC(Nc2ccc([N+](=O)[O-])cc2)c2ccc(OC)cc2)cc1 (stereo not drawn)	-0.41	2	i	-1	0
O=C(CSc1nnc(NC(=O)c2ccco2)s1)Nc1ccc2c(c1)OCCO2	-0.7	2	i	-2	0
CC(NC(=O)c1cccc(Cn2cc([N+](=O)[O-])cn2)c1)c1ccc(C(C)(C)C)cc1 (stereo not drawn)	-0.88	46*	i	.	0
Cc1nc2ccccc2n1CC(=O)OCC(=O)NC1CC1	0.094	3	+	-1	0
CCN(CC)C(=S)SCC(=O)Nc1ncc2c(n1)CCCC2=O	0.53	.	.	-1	.
CN(CCCN1CCOCC1)Cc1cn(C)nc1-c1ccccc1F	-0.12	4	i	0	0
Cc1c(/C=C/C(=O)c2ccc(C(C)C)cc2)cnn1C	-1.2	3	i	0	0
CC[n+]1c(/C=C/c2c[nH]c3ccccc23)ccc2cc(C)ccc21	-1.1	80*	+	37	1
COc1ccc(/C=N/NC(=O)c2csc(-n3nc(C)cc3C(F)(F)F)n2)cc1	1.1	30*	i	108*	0
O=C(O)c1ccccc1N/N=C/c1c(Sc2nnnn2-c2ccccc2)nc2ccccn2c1=O	0.65	.	.	1	.
COc1ccc(S(=O)(=O)N2CCOCC2)cc1NC(=O)CSc1cccc[n+]1[O-]	0.45	.	.	0	.
Cc1nc2ccccn2c1-c1csc(Nc2cccc(O)c2)n1	-0.24	16	i	75*	0
COC(=O)[C@@H]1C[C@]2(OC(=O)c3ccccc3)C=CC(=O)C[C@@H]2N1C(=O)OCc1ccccc1	-6.5*	3	i	-5	0
O=C(CCN1CCC(c2ccc(Cl)s2)=N1)c1ccc(Cl)s1	-0.2	.	.	-2	.
CNc1ccc(Br)cc(C(=O)/C=C/c2ccc(OC)cc2OC)c1=O	-0.16	4	i	-4	0
CCCOC(=O)/C(=C\c1ccc([N+](=O)[O-])o1)NC(=O)c1ccccc1	-0.97	3	+	-3	0
CCOC(=O)c1c(NC(=S)NCC2CCCO2)sc(C)c1C (stereo not drawn)	1.2	3	i	0	0
Cc1cccc(Nc2nc(-c3ccc4c(c3)OCCO4)cs2)c1	0.46	18*	i	-1	0
CCOCCCNC(=O)c1cc2c(-c3ccc(Cl)cc3)nn(C)c2s1	-0.48	5	i	.	0
Cc1ccc(NC(=S)N2CCC(N(C)CC3CCCO3)CC2)cc1 (stereo not drawn)	-0.1	2	i	-1	0
